# Bioassay records as filed in PubChem BioAssay.
# KCNK9 block = blocks the human KCNK9 two-pore domain potassium channel | Q9NPC2 | HEK293 KCNK9, FluxOR thallium flux fluorescence; hits give low values | B-score at 10 µM | 310,000 tested, 1.2% active;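 active = ratio B-score over 3 SD below the library mean, with starting fluorescence within 5 SD of its mean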;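 note: negative B-score means less thallium flux so channel inhibition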
# Target sequence (Q9NPC2 whole entry, looked up, the tested form may be a part): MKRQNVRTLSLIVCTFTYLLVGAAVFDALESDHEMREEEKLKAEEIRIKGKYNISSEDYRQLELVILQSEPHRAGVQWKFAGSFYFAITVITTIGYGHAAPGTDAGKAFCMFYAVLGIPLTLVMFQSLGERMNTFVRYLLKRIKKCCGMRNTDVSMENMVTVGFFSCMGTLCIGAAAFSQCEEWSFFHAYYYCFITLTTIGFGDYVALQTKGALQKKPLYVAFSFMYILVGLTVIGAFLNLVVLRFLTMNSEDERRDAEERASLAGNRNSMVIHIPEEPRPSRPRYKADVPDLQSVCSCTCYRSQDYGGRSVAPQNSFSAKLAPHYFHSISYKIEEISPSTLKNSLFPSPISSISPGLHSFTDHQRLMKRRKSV
# KCNK3 block = human KCNK3 channel inhibition, primary screen; O14649; CHO-KCNK3 thallium flux, FluxOR fluorescence; hits give low values; B-score at 10 µM; 340,000 tested, 0.84% active; AID 602410;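 active = B-score under library mean minus 4 SD, starting fluorescence ratio at most library mean plus 5 SD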;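 note: more negative B-score means stronger inhibition of thallium flux through KCNK3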
# KCNQ1 act = potentiators or activators of human KCNQ1 potassium channel; P51787; CHO-K1 KCNQ1, thallium flux FluxOR fluorescence; hits give high values; B-score at 10 µM; 310,000 tested, 0.35% active;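 active = fluorescence ratio B-score, a plate-corrected score, at least three library SD, with initial intensity B-score within 5 SD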
#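 assay system = CHO-K1 cells stably expressing KCNQ1 | medium = assay buffer, equal DMSO in all wells | timing = 37 °C overnight plating, 90-min dark dye load, 20-min compound pretreatment | measured by = kinetic FluxOR thallium fluorescence, 10-s 1-Hz baseline, 110-s post-stimulus read | measure = fluorescence change relative to baseline, converted to B score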
# Kir21 inh = inhibitors of mouse Kir2.1 inward-rectifier potassium channel; P35561; HEK293-Kir2.1, FluxOR thallium flux fluorescence; hits give low values; B-score at 10 µM; 310,000 tested, 0.85% active; AID 1672;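 active = fluorescence ratio B-score at or below minus 3 SD of library scores, with starting-brightness B-score within 2 SD, cut at about -4.2 in these data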;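 note: channel flux triggered by added potassium and thallium sulfate stimulus; B-score of peak minus minimum fluorescence over baseline after thallium stimulus; more negative B-score means stronger Kir2.1 block with less thallium influx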
# KCNQ1 inh = blocks the human KCNQ1 potassium channel; CHO-K1 KCNQ1, FluxOR thallium flux fluorescence; hits give high values; 310,000 tested, 1.3% active; B-score at 10 µM;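 active = compounds whose thallium flux B-score, printed positive for inhibition, exceeds three library SD while starting fluorescence stays within three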;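 note: channel opened by potassium depolarization with thallium stimulus after 20 min compound exposure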
# hERG protect = shields human hERG channel from block by proarrhythmic agents. CHO-hERG, FluxOR thallium flux, dofetilide IC70 present. activation (rescue from dofetilide block), less the hit threshold, % at 10 µM. Q12809. AID 1511. 310,000 tested, 0.51% active;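 active = activation above the mean of controls blocked by dofetilide plus 5 SD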;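 note: thallium influx through hERG after potassium depolarization seen as dye fluorescence rise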
# KCNK3 inh conf = confirmation of human KCNK3 two-pore domain potassium channel inhibitors; shares compounds with KCNK3 block; CHO-KCNK3 thallium flux, FluxOR fluorescence; 0% buffer, 100% carvedilol maximal block; 2,400 tested, 99% active; ratio percent of control, % at 10 µM;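 active = ratio percent of control, averaged over triplicates, above buffer control mean plus 5 SD, cut at about 64% in these data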;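 note: ratio is the fluorescence rise from min to max over baseline after thallium stimulus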
# KCNK3 noninduced = activity in cells without induced KCNK3 expression | shares compounds with KCNK3 block | non-induced KCNK3 parental cells, FluxOR thallium flux; hits give low values | thallium flux ratio (lower = more inhibition) at 10 µM | 2,400 tested, 40% active | AID 651747;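 active = thallium flux ratio, averaged over three wells, more than 5 SD below the buffer control mean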;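 note: host cells are CHO cells without KCNK3 induction; ratio is peak minus trough fluorescence over baseline then normalized to buffer controls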
# Starred values were filed as active, the others as inactive; i = inactive; . = no result given. A selection: hits, their analogues and other compounds. The true share with any hit is near 3.7%.
SMILES,KCNK9 block,KCNK3 block,KCNQ1 act,Kir21 inh,KCNQ1 inh,hERG protect,KCNK3 inh conf,KCNK3 noninduced
c1ccc(COCCN2CCN(CCOCc3ccccc3)CC2)cc1,i,i,i,1.9,i,-9,.,.
CCOc1ccc(CCNC(=O)COC(=O)COc2ccc(C(=O)CC)cc2)cc1OCC,i,i,i,-0.23,i,-15,.,.
Cn1cc(Br)c(C(=O)NNC(=O)c2ccc(Cl)cc2)n1,i,i,i,0.57,i,-8,.,.
COc1ccc(C2C(C(=O)c3ccco3)=C(O)C(=O)N2c2nnc(C)s2)cc1 (configuration not stated),i,i,i,-1.8,i,-9,.,.
Nc1[nH]c2cc([N+](=O)[O-])ccc2c1-c1ccccn1,i,-10*,i,-1.1,i,-25,115*,0.14*
CCN(CC)c1ccc(/C=N/NC(=O)Nc2nonc2N)cc1,i,i,i,0.56,i,-8,.,.
OC1(c2cccc(C(F)(F)F)c2)CCN(c2ncnc3c2[nH]c2ccc(F)cc23)CC1,.,-12*,.,.,.,.,132*,i
COc1ccc(OC)c(NC(=O)c2sc3ncnc(N4CCN(c5ccccn5)CC4)c3c2C)c1,i,-9.1*,i,1.8,i,-1,104*,i
CCNc1nc(NC(C)C)nc(SCCOC(=O)c2ccccc2)n1,i,i,i,-1.4,i,-6,.,.
COc1ccc(Cl)cc1NC(=O)CN(C)CC(=O)Nc1ccccc1C(F)(F)F,i,-9.1*,i,0.2,i,-21,102*,i
O=C(Nc1ccc(Cl)cn1)c1ccc2ccccc2n1,i,-8.7*,i,0,i,-7,93*,i
O=C(Nc1nc(-c2ccccc2)cs1)C1c2ccccc2Oc2ccccc21,-7.2*,-8.8*,i,0.4,i,-14,119*,i
CCCCCn1c2c(c(=N)c3ccccc31)CCC2,i,i,i,0.29,i,-25,.,.
COc1ccc(C(=O)OCCOc2cccc(Cl)c2)cc1S(=O)(=O)N1CCOCC1,i,i,i,-1.6,i,-18,.,.
FC(F)(F)C1=Nc2cccc3cccc(c23)N1,.,-13*,.,.,.,.,127*,0.11*
COc1ccc(N(CC(=O)NCc2ccccc2)S(=O)(=O)c2c(C)n[nH]c2C)cc1,i,i,i,0.03,i,-10,.,.
CC(C)N(Cc1ccccc1)C(=S)NC1CCCCC1,i,-8.9*,i,-5.4*,i,-10,111*,i
Cc1c(C(=O)O)cccc1-c1ccc(/C=N/n2cnnc2)o1,i,i,i,-0.02,i,-8,.,.
COc1cc(Cl)c(C)cc1NC(=O)CSc1ccccc1,i,-9.4*,i,-2.2,i,-6,113*,i
Cc1ccccc1OCCCn1c(=O)sc2ccccc21,i,-9.6*,i,0,i,-9,94*,i
CCOC(=O)C(=N/O)/C(C)=N/NC(=O)C(=O)Nc1ccc(Cl)cc1,i,-11*,i,-0.94,9*,-31,120*,i
CCOc1cc(CNc2ccccc2)cc(Br)c1OCc1ccc(F)cc1,i,-8.8*,i,0.38,i,-10,84*,0.16*
COc1ccc(CCCc2nnc(SCC(=O)Nc3ccc(C)c(C)c3)o2)cc1,i,i,i,-0.41,i,-7,.,.
COc1ccc(NC(=O)COC(=O)c2c3c(nc4ccccc24)CCCC3)cc1Cl,-9.7*,-9.1*,i,-0.54,i,-6,120*,0.15*
COC(=O)c1cccnc1-n1c(=O)c2cccnc2n(Cc2cccc(OC)c2)c1=O,i,i,i,-1.2,i,-10,.,.
CC1CN(C(=S)NC2CCCC2)CC(C)O1 (configuration not stated),i,i,i,-0.37,i,-5,.,.
O=C(NCc1cc([N+](=O)[O-])ccc1O)c1cc(-c2ccncc2)nc2ccccc12,i,-11*,i,0.03,i,-10,100*,0.14*
